# From BindingDB's records for doi:10.1016/j.ejmech.2019.111879 (University of Bonn, 2020)
# Tests used:
# Adenosine receptor A3 [1] = target: T1, Adenosine receptor A3 (Rattus norvegicus, UniProt P28647); assay: Antagonist activity at rat A3AR expressed in CHO cells assessed as reduction in NECA-induced inhibition of forskolin-stimulated cAMP accumulation at 10 uM incubated for 2 hrs by fluorescence based assay
# T1 sequence (P28647 whole entry): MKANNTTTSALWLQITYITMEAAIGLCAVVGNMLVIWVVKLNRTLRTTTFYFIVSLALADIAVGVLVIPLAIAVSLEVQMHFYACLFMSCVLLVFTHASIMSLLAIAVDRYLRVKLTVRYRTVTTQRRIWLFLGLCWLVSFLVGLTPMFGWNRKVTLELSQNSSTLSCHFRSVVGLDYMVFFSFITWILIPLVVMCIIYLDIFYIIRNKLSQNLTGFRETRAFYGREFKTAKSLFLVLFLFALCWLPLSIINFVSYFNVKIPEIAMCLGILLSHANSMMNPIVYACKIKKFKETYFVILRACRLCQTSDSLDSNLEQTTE
# Method in brief: (§1)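 CHO cells stably expressing rat A3 AR, seeded at 150,000-200,000 cells/well. Cells washed, then held 2 h at 37 °C in HBSS with 20 mM HEPES (pH 7.3) and 2 U/ml adenosine deaminase. Forskolin (10 μM) plus NECA concentration series added at 36.5 °C, with or without test compound. Stopped by hot lysis solution (90 °C, 4 mM Na2EDTA, Triton X-100). Data normalized to forskolin (100%) and buffer (0%). KB calculated, n=3.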
# Adenosine receptor A3 [2] = target: T1, Adenosine receptor A3; assay: Antagonist activity at rat A3AR expressed in CHO cells assessed as reduction in NECA-induced inhibition of forskolin-stimulated cAMP accumulation at 3 uM incubated for 2 hrs by fluorescence based assay; method in brief: as §1
# Adenosine receptor A3 [3] = target: T1, Adenosine receptor A3; assay: Antagonist activity at rat A3AR expressed in CHO cells assessed as reduction in NECA-induced inhibition of forskolin-stimulated cAMP accumulation incubated for 2 hrs by fluorescence based assay; method in brief: as §1
# Adenosine receptor A1 = target: T2, Adenosine receptor A1 (Rattus norvegicus, UniProt P25099); assay: Displacement of [3H]DPCPX from rat brain cortical membrane A1AR assessed as GTP shift
# T2 sequence (P25099 whole entry): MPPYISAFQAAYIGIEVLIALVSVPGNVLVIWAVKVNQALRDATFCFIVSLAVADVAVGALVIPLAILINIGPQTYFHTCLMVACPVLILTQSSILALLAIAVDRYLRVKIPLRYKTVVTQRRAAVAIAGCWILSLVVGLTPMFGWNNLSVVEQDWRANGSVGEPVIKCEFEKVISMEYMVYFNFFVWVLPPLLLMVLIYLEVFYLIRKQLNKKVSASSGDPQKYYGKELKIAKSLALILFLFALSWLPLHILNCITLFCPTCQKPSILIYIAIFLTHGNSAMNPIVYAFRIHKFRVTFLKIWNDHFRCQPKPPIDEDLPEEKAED
Structure (SMILES),EC50 (Adenosine receptor A3 [1]),EC50 (Adenosine receptor A3 [2]),EC50 (Adenosine receptor A3 [3]),GTP shift (Adenosine receptor A1)
O=C(Nc1nc(-c2ccccc2)c(-c2nc3ccccc3c(=O)n2-c2ccc(Cl)cc2)s1)c1ccco1,1.72 µM,0.057 µM,0.0053 µM,–
Cc1ccc(C(=O)c2sc(NC(=O)c3ccco3)nc2-c2ccccc2)cc1,–,–,–,1.3

# Next, values leading:
EC50 (Adenosine receptor A3 [1]),EC50 (Adenosine receptor A3 [2]),EC50 (Adenosine receptor A3 [3]),GTP shift (Adenosine receptor A1),Structure (SMILES)
–,–,–,1,COc1ccc(C(=O)Nc2nc(-c3ccccc3)c(C(=O)c3ccc(C)cc3)s2)cc1
–,–,–,1,O=C(Nc1nc(-c2ccccc2)c(C(=O)c2ccc(Cl)cc2)s1)c1ccccc1
–,–,–,0.9,O=C(Nc1nc(-c2ccccc2)c(C(=O)c2ccc(F)cc2F)s1)c1ccccc1
